Test results published in ChEMBL document CHEMBL4251655 (Eur J Med Chem, 2018).

Columns and labels:
[1] = target: Serine/threonine-protein kinase PAK 4 (Homo sapiens) (UniProt O96013); test: Inhibition of recombinant human GST-tagged PAK4 expressed in baculovirus expression system at 1 uM relative to control
Method in brief: (§1)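 Forty-kinase selectivity panel; each compound tested at a single 1 µM concentration in the presence of 1 mM ATP; result given as percent inhibition.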

[2] = Permeability of the compound in RRCK cells; type: ADME, cell-based, Canis lupus familiaris, MDCKII-LE; settings: dog, MDCK; read-out: permeability
[3] = target: Serine/threonine-protein kinase MARK1 (Homo sapiens) (UniProt Q9P0L2); test: Inhibition of recombinant human full length GST-tagged MARK1 expressed in baculovirus expression system at 1 uM relative to control; method in brief: as §1
Sequence of Serine/threonine-protein kinase MARK1 (Homo sapiens) (Q9P0L2 whole entry, looked up): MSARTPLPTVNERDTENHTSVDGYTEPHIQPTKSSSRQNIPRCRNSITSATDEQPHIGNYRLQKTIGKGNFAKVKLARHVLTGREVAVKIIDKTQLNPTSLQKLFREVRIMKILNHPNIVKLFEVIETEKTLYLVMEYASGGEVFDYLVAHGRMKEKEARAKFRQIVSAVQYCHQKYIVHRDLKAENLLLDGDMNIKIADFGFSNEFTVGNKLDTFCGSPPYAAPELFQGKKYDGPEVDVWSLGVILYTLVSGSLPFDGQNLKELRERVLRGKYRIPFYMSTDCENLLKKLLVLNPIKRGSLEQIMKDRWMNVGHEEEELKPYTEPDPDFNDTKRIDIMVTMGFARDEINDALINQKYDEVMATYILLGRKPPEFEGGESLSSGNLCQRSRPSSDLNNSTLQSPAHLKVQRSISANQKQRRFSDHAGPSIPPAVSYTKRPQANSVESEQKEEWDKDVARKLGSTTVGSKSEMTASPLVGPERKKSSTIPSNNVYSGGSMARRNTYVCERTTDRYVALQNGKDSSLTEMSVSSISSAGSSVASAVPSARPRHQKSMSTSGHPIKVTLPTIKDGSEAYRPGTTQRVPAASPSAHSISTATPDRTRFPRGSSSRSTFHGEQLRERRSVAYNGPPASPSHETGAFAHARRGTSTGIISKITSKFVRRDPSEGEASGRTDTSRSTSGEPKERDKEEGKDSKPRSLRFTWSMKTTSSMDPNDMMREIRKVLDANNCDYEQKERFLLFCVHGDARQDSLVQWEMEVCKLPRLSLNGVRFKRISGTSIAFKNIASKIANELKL

[4] = target: T1, Interleukin-1 receptor-associated kinase 4 (Homo sapiens) (UniProt Q9NWZ3); test: Inhibition of recombinant full length human His-tagged IRAK4 expressed in baculovirus expression system at 1 uM relative to control; method in brief: as §1
T1 sequence (whole entry): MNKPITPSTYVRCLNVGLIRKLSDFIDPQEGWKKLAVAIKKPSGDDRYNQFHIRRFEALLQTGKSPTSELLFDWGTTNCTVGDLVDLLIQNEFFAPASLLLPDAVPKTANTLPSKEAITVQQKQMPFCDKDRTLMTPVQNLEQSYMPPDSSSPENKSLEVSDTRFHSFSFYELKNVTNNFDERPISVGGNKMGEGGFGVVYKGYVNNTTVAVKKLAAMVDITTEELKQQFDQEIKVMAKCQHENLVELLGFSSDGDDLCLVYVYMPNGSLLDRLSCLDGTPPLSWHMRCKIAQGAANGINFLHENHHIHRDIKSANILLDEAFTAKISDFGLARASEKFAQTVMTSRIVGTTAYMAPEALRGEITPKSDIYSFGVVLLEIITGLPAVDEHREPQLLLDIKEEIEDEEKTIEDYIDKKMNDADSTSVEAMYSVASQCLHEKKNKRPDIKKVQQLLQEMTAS

[5] = target: Vascular endothelial growth factor receptor 2 (Homo sapiens) (UniProt P35968); test: Inhibition of recombinant human His-tagged KDR cytoplasmic domain expressed in baculovirus expression system at 1 uM relative to control; method in brief: as §1
Sequence of Vascular endothelial growth factor receptor 2 (Homo sapiens) (P35968 whole entry, the tested form may be a part): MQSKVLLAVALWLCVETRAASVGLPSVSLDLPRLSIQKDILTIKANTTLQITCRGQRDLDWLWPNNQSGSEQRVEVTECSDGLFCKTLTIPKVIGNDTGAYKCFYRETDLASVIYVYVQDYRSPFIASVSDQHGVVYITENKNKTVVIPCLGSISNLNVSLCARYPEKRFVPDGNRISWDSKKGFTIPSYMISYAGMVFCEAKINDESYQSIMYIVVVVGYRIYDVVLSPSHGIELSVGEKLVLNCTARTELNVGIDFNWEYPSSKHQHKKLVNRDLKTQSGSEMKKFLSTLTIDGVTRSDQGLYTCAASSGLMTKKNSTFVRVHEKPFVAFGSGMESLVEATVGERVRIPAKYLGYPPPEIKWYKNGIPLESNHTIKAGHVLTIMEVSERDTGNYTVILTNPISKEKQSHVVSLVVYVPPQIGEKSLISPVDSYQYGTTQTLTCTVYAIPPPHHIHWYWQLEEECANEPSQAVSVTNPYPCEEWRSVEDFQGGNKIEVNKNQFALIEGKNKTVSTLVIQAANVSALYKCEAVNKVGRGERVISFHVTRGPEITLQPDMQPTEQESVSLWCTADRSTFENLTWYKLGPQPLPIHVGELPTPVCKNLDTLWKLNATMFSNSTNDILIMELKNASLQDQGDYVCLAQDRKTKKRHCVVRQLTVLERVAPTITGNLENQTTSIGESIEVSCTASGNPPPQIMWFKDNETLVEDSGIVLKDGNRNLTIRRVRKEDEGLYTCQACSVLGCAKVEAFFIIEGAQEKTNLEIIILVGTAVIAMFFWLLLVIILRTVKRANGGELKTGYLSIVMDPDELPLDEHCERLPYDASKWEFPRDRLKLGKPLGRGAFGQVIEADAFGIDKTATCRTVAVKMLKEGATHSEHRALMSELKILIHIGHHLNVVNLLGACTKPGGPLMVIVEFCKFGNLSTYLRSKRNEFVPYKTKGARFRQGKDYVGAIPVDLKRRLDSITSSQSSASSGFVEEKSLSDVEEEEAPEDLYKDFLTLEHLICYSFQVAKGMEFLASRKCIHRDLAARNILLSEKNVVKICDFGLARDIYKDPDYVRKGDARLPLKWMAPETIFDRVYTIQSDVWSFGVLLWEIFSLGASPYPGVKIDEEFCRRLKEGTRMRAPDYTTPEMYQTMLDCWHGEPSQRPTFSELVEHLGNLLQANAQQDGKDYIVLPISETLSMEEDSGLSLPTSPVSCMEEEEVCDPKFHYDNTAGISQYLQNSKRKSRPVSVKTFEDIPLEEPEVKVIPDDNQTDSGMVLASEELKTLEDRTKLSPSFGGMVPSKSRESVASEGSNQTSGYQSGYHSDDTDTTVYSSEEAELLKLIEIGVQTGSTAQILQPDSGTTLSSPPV

[6] = target: T2, 3-phosphoinositide-dependent protein kinase 1 (Homo sapiens) (UniProt O15530); test: Inhibition of recombinant human full length His-tagged PDPK1 expressed in baculovirus expression system at 1 uM relative to control; method in brief: as §1
T2 sequence (whole entry): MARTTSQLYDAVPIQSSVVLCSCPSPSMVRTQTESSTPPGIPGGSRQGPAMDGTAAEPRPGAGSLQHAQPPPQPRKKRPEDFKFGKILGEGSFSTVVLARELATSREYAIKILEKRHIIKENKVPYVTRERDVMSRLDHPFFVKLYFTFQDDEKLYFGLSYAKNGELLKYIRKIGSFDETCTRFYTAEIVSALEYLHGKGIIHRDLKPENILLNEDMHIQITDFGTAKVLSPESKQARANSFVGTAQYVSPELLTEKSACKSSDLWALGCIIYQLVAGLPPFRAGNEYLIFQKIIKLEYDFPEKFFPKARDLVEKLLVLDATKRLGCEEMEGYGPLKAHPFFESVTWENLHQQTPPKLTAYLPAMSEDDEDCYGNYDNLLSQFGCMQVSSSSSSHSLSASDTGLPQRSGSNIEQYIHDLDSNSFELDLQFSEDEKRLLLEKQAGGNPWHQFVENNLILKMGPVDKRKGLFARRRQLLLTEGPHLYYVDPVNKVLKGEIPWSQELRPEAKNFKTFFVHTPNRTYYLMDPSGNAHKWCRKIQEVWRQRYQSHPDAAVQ

[7] = target: T3, Serine/threonine-protein kinase 3 (Homo sapiens) (UniProt Q13188); test: Inhibition of recombinant human full length GST-tagged STK3 expressed in baculovirus expression system at 1 uM relative to control; method in brief: as §1
T3 sequence (whole entry): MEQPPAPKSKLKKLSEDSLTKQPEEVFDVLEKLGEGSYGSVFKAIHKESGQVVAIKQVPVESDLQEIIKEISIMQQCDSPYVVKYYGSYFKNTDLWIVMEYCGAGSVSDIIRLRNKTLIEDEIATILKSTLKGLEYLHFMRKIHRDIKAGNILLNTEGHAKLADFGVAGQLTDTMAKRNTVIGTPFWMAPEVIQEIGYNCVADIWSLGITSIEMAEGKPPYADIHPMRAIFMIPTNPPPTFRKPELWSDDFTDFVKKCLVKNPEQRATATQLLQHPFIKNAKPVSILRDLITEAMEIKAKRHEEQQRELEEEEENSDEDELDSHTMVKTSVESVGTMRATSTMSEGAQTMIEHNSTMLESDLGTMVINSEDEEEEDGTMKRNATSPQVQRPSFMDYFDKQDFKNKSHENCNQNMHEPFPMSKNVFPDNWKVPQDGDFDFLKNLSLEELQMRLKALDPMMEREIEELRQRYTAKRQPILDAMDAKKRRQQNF

Sequence of Serine/threonine-protein kinase PAK 4 (Homo sapiens) (O96013 whole entry, looked up): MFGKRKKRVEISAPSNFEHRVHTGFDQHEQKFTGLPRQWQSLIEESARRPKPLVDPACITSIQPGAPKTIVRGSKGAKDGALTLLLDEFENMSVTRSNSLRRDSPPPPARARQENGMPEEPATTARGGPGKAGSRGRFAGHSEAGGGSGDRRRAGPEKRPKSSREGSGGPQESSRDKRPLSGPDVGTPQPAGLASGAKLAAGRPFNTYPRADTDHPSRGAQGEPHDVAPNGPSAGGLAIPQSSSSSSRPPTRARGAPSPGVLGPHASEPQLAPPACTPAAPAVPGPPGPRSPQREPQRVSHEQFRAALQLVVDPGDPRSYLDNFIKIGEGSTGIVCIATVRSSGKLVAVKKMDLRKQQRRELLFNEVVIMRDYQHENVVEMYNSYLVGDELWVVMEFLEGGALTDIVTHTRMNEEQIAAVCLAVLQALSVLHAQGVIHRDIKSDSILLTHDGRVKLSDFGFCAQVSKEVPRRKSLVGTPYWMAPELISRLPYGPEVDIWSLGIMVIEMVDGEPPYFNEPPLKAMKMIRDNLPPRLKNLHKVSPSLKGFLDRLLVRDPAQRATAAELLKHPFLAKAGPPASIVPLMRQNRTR

Row | SMILES | inhibition [1] [%] | Papp [2] [×10⁻⁶ cm/s] | inhibition [3] [%] | inhibition [4] [%] | inhibition [5] [%] | inhibition [6] [%] | inhibition [7] [%]
1 | COc1ccc(S(C)(=O)=O)cc1C(=O)Nc1cccc(-c2nncn2C(C)C)n1 | 6 | 7.9 | 3 | 3 | -4 | -2 | -1
2 | COc1cc(C)c(C(N)=O)cc1C(=O)Nc1cccc(-c2nncn2C(C)C)n1 | 9 | 3.5 | 5 | -2 | 57 | 10 | 40
3 | COc1ccc(C(N)=O)cc1C(=O)Nc1cccc(-c2nncn2C(C)C)n1 | 20 | 3.5 | 0 | -1 | 59 | 7 | 0
4 | COc1cc(C)c(S(N)(=O)=O)cc1C(=O)Nc1cccc(-c2nncn2C(C)C)n1 | 10 | 2.3 | -1 | 2 | 8 | -2 | 13
5 | COc1ccc(S(N)(=O)=O)cc1C(=O)Nc1cccc(-c2nncn2C(C)C)n1 | 8 | 2 to 2.04 | 0 | -9 | -1 | -6 | -1
6 | COc1cc(C)c(S(C)(=O)=O)cc1C(=O)Nc1cccc(-c2nncn2C(C)C)n1 | -1 | 7.2 | -1 | 4 | 7 | 11 | 10
